Results from article PMC12594201 (Proteins, 2025).

How the values were obtained:
β‐clamp [1] = target: T1, β‐clamp (Escherichia coli, UniProt P0A988); assay: Calculated fraction of β‐clamp bound / saturation level; type: binding, E. coli; conditions: NMR titration, 200 μM β‐clamp with up to 800 μM peptide
Outline: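 Fraction of β-clamp bound computed from the quadratic single-site equation using total protein concentration, total ligand concentration and K_D. […]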

β‐clamp [2] = target: T1, β‐clamp; conditions: literature values; ref [34], [35]; cited from earlier work

T1 sequence (P0A988 whole entry): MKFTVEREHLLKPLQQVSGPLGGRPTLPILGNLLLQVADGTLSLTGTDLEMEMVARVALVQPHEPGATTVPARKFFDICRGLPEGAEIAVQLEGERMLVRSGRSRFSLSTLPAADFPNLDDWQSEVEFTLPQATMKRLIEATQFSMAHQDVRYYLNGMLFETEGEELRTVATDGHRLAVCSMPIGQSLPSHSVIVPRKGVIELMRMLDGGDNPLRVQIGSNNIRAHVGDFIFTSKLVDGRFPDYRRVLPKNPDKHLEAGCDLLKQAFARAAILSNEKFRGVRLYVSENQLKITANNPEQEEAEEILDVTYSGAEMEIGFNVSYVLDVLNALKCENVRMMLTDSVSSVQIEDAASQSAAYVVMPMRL

For NH3 ^+‐GWLDPQMERQLVLGL‐COO^— [pol IV*], the “saturation level of β‐clamp” value (β‐clamp [1]) is listed as greater than 98% and the Kd (β‐clamp [2]) is listed as 2 to 8 µM.
